Residues, ends and D or L forms follow the SMILES beside them. *: point of attachment. Octanoyl = CCCCCCCC(=O)*
How the values were obtained:
HEK293 [1] = assay: Effective dose measuring intracellular calcium elevation in HEK293 cells; format: functional, cell-based; settings: Homo sapiens
In short: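 Apo-aequorin was charged 1 h with 10 µM coelenterazine and 300 µM reduced glutathione in ECB buffer, pH 7.4. 5 × 10^4 cells were injected onto peptide and light integrated over 30 s, then Triton X-100 lysis (0.1% final) read over 10 s. Fractional response = challenge/total luminescence.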

HEK293 [2] = assay: Percent activation at 10 uM relative to ghrelin to measure intracellular calcium elevation in HEK293 cells; format: functional, Homo sapiens
[3] = molecular target: Growth hormone secretagogue receptor type 1 (Homo sapiens, UniProt Q92847); assay: Binding affinity to cloned human growth hormone secretagogue receptor type 1 in a competitive binding assay with [35S]MK-0677 as a radiolabeled ligand
Growth hormone secretagogue receptor type 1, sequence (Q92847 whole entry): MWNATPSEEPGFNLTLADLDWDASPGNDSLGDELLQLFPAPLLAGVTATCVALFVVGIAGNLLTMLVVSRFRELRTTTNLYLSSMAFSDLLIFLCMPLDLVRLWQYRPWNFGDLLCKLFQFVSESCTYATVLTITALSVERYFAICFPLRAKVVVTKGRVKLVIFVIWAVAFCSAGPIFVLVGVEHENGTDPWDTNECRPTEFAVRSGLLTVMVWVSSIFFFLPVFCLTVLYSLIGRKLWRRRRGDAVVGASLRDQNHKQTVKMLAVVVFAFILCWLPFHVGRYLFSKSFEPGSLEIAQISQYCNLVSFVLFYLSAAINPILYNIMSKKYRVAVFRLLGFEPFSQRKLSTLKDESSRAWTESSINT
In short: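 Competition filter binding on crude membranes from HEK293-aequorin stable cells expressing hGHSR1a, 4 µg membrane protein/well. Bound membranes were filtered on 0.5% polyethylenimine-prewet GF/C filters, washed 8 times and counted by scintillation.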

Row | IC50 [3] | Structure (SMILES) | EC50 (HEK293 [1]) | Activation (HEK293 [2])
1 |  | CCCCCCCC(=O)OC[C@H](NC(=O)[C@H](CO)NC(=O)CN)C(=O)N[C@@H](Cc1ccccc1)C(N)=O (H-GSS(Octanoyl)F-NH2) | 72 nM | 91%
2 |  | CCCCCCCC(=O)OC[C@H](NC(=O)[C@H](CO)NC(=O)CN)C(=O)N[C@@H](Cc1ccccc1)C(=O)N[C@@H](CC(C)C)C(=O)N[C@@H](CO)C(=O)N1CCC[C@H]1C(=O)N[C@@H](CCC(=O)O)C(=O)N[C@@H](Cc1c[nH]cn1)C(=O)N[C@@H](CCC(N)=O)C(=O)N[C@@H](CCCN=C(N)N)C(=O)N[C@H](C(=O)N[C@@H](CCC(N)=O)C(=O)N[C@@H](CCC(N)=O)C(=O)N[C@@H](CCCN=C(N)N)C(=O)N[C@@H](CCCCN)C(=O)N[C@@H](CCC(=O)O)C(=O)N[C@@H](CO)C(=O)N[C@@H](CCCCN)C(=O)N[C@@H](CCCCN)C(=O)N1CCC[C@H]1C(=O)N1CCC[C@H]1C(=O)N[C@@H](C)C(N)=O)C(C)C (H-GSS(Octanoyl)FLSPEHQRVQQRKESKKPPA-NH2) | 15 nM | 100%
3 | > 10000 nM | CCCCCCCC(=O)OC[C@H](NC(=O)[C@H](CO)NC(C)=O)C(=O)N[C@@H](Cc1ccccc1)C(N)=O (Ac-Ser-Ser(Octanoyl)-Phe-NH2) | > 10000 nM | 28%
4 |  | CCCCCCCC(=O)OC[C@H](NC(=O)[C@H](CO)NC(=O)CN)C(=O)N[C@@H](Cc1ccccc1)C(=O)N[C@@H](CC(C)C)C(=O)N[C@@H](CO)C(=O)N1CCC[C@H]1C(=O)N[C@@H](CCC(=O)O)C(=O)N[C@@H](Cc1cnc[nH]1)C(=O)N[C@@H](CCC(N)=O)C(=O)N[C@@H](CCCNC(=N)N)C(=O)N[C@H](C(=O)N[C@@H](CCC(N)=O)C(=O)N[C@@H](CCC(N)=O)C(=O)N[C@@H](CCCNC(=N)N)C(=O)N[C@@H](CCCCN)C(=O)N[C@@H](CCC(=O)O)C(=O)N[C@@H](CO)C(=O)N[C@@H](CCCCN)C(=O)N[C@@H](CCCCN)C(=O)N1CCC[C@H]1C(=O)N1CCC[C@H]1C(=O)N[C@@H](C)C(=O)N[C@@H](CCCCN)C(=O)N[C@@H](CC(C)C)C(=O)N[C@@H](CCC(N)=O)C(=O)N1CCC[C@H]1C(=O)N[C@@H](CCCNC(=N)N)C(=O)O)C(C)C |  | 100%
5 | > 10000 nM | CCCCCCCC(=O)OC[C@H](NC(=O)[C@H](CO)NC(=O)CN)C(N)=O (H-Gly-Ser-Ser(Octanoyl)-NH2) | > 10000 nM | 28%
6 |  | CCCCCCCC(=O)OC[C@H](NC(=O)[C@H](CO)NC(=O)CN)C(=O)N[C@@H](Cc1ccccc1)C(=O)N[C@@H](CC(C)C)C(N)=O (H-GSS(Octanoyl)FL-NH2) | 11.5 nM | 11.5%
7 |  | CC(C)C[C@H](NC(=O)[C@H](CCCCN)NC(=O)[C@H](C)NC(=O)[C@@H]1CCCN1C(=O)[C@@H]1CCCN1C(=O)[C@H](CCCCN)NC(=O)[C@H](CCCCN)NC(=O)[C@H](CO)NC(=O)[C@H](CCC(=O)O)NC(=O)[C@H](CCCCN)NC(=O)[C@H](CCCNC(=N)N)NC(=O)[C@H](CCC(N)=O)NC(=O)[C@H](CCC(N)=O)NC(=O)[C@@H](NC(=O)[C@H](CCCNC(=N)N)NC(=O)[C@H](CCC(N)=O)NC(=O)[C@H](Cc1cnc[nH]1)NC(=O)[C@H](CCC(=O)O)NC(=O)[C@@H]1CCCN1C(=O)[C@H](CO)NC(=O)[C@H](CC(C)C)NC(=O)[C@H](Cc1ccccc1)NC(=O)[C@H](CO)NC(=O)[C@H](CO)NC(=O)CN)C(C)C)C(=O)N[C@@H](CCC(N)=O)C(=O)N1CCC[C@H]1C(=O)N[C@@H](CCCNC(=N)N)C(=O)O | > 10000 nM | 41%
8 | > 10000 nM | CCCCCCCC(=O)OC[C@H](NC(C)=O)C(=O)N[C@@H](Cc1ccccc1)C(=O)N[C@@H](CC(C)C)C(N)=O (Ac-Ser(Octanoyl)-Phe-Leu-NH2) | 2500 nM | 29%
9 |  | CC(C)C[C@H](NC(=O)[C@H](CCCCN)NC(=O)[C@H](C)NC(=O)[C@@H]1CCCN1C(=O)[C@@H]1CCCN1C(=O)[C@H](CCCCN)NC(=O)[C@H](CCCCN)NC(=O)[C@H](CO)NC(=O)[C@H](CCC(=O)O)NC(=O)[C@H](CCCCN)NC(=O)[C@H](CCCNC(=N)N)NC(=O)[C@H](CCC(N)=O)NC(=O)[C@H](CCC(N)=O)NC(=O)[C@@H](NC(=O)[C@H](CCCNC(=N)N)NC(=O)[C@H](CCC(N)=O)NC(=O)[C@H](Cc1cnc[nH]1)NC(=O)[C@H](CCC(=O)O)NC(=O)[C@@H]1CCCN1C(=O)[C@H](CO)NC(=O)[C@H](CC(C)C)NC(=O)[C@H](Cc1ccccc1)NC(=O)[C@H](COC(=O)CC12CC3CC(CC(C3)C1)C2)NC(=O)[C@H](CO)NC(=O)CN)C(C)C)C(=O)N[C@@H](CCC(N)=O)C(=O)N1CCC[C@H]1C(=O)N[C@@H](CCCNC(=N)N)C(=O)O |  | 95%
10 | 8 nM | CCCCCCCC(=O)NC[C@H](NC(=O)[C@H](CO)NC(=O)CN)C(=O)N[C@@H](Cc1ccccc1)C(=O)N[C@@H](CC(C)C)C(=O)N[C@@H](CO)C(=O)N1CCC[C@H]1C(=O)N[C@@H](CCC(=O)O)C(=O)N[C@@H](Cc1c[nH]cn1)C(=O)N[C@@H](CCC(N)=O)C(=O)N[C@@H](CCCNC(=N)N)C(=O)N[C@H](C(=O)N[C@@H](CCC(N)=O)C(=O)N[C@@H](CCC(N)=O)C(=O)O)C(C)C [listing 1 of 2 here] | 38 nM | 
11 | 0.77 nM | CCCCCCCC(=O)OC[C@H](NC(=O)[C@H](CO)NC(=O)CN)C(=O)N[C@@H](Cc1ccccc1)C(=O)N[C@@H](CC(C)C)C(=O)N[C@@H](CO)C(=O)N1CCC[C@H]1C(=O)N[C@@H](CCC(=O)O)C(=O)N[C@@H](Cc1c[nH]cn1)C(=O)N[C@@H](CCC(N)=O)C(=O)N[C@@H](CCCNC(=N)N)C(=O)N[C@H](C(=O)N[C@@H](CCC(N)=O)C(=O)N[C@@H](CCC(N)=O)C(=O)N[C@@H](CCCNC(=N)N)C(=O)N[C@@H](CCCCN)C(=O)N[C@@H](CCC(=O)O)C(=O)N[C@@H](CO)C(N)=O)C(C)C (H-GSS(Octanoyl)FLSPEHQRVQQRKES-NH2) [listing 1 of 2 here] | 22 nM | 
12 |  | CCCCCCCC(=O)OC[C@H](NC(=O)[C@H](CO)NC(=O)CN)C(=O)N[C@@H](Cc1ccccc1)C(=O)N[C@@H](CC(C)C)C(=O)N[C@@H](CO)C(=O)N1CCC[C@H]1C(=O)N[C@@H](CCC(=O)O)C(=O)N[C@@H](Cc1c[nH]cn1)C(=O)N[C@@H](CCC(N)=O)C(=O)N[C@@H](CCCNC(=N)N)C(=O)N[C@H](C(=O)N[C@@H](CCC(N)=O)C(=O)N[C@@H](CCC(N)=O)C(=O)N[C@@H](CCCNC(=N)N)C(=O)N[C@@H](CCCCN)C(=O)N[C@@H](CCC(=O)O)C(=O)N[C@@H](CO)C(N)=O)C(C)C (H-GSS(Octanoyl)FLSPEHQRVQQRKES-NH2) [listing 2 of 2 here] |  | 92%
13 |  | CCCCCCCC(=O)NC[C@H](NC(=O)[C@H](CO)NC(=O)CN)C(=O)N[C@@H](Cc1ccccc1)C(=O)N[C@@H](CC(C)C)C(=O)N[C@@H](CO)C(=O)N1CCC[C@H]1C(=O)N[C@@H](CCC(=O)O)C(=O)N[C@@H](Cc1c[nH]cn1)C(=O)N[C@@H](CCC(N)=O)C(=O)N[C@@H](CCCNC(=N)N)C(=O)N[C@H](C(=O)N[C@@H](CCC(N)=O)C(=O)N[C@@H](CCC(N)=O)C(=O)O)C(C)C [listing 2 of 2 here] |  | 102%
14 |  | CCCCCCCC(=O)OC[C@H](NC(=O)[C@H](CO)NC(=O)CN)C(=O)N[C@@H](Cc1ccccc1)C(=O)N[C@@H](CC(C)C)C(=O)N[C@@H](CO)C(=O)N1CCC[C@H]1C(=O)N[C@@H](CCC(=O)O)C(=O)N[C@@H](Cc1c[nH]cn1)C(=O)N[C@@H](CCC(N)=O)C(=O)N[C@@H](CCCN=C(N)N)C(=O)N[C@H](C(=O)N[C@@H](CCC(N)=O)C(=O)N[C@@H](CCC(N)=O)C(=O)O)C(C)C [listing 1 of 2 here] |  | 97%
15 | 9.6 nM | CCCCCCCC(=O)OC[C@H](NC(=O)[C@H](CO)NC(=O)CN)C(=O)N[C@@H](Cc1ccccc1)C(=O)N[C@@H](CC(C)C)C(=O)N[C@@H](CO)C(=O)N1CCC[C@H]1C(=O)N[C@@H](CCC(=O)O)C(=O)N[C@@H](Cc1c[nH]cn1)C(=O)N[C@@H](CCC(N)=O)C(=O)N[C@@H](CCCN=C(N)N)C(=O)N[C@H](C(=O)N[C@@H](CCC(N)=O)C(=O)N[C@@H](CCC(N)=O)C(=O)O)C(C)C [listing 2 of 2 here] | 17 nM | 
16 | 0.42 nM | CCCCCCCC(=O)NC[C@H](NC(=O)[C@H](CO)NC(=O)CN)C(=O)N[C@@H](Cc1ccccc1)C(=O)N[C@@H](CC(C)C)C(=O)N[C@@H](CO)C(=O)N1CCC[C@H]1C(=O)N[C@@H](CCC(=O)O)C(=O)N[C@@H](Cc1cnc[nH]1)C(=O)N[C@@H](CCC(N)=O)C(=O)N[C@@H](CCCNC(=N)N)C(=O)N[C@H](C(=O)N[C@@H](CCC(N)=O)C(=O)N[C@@H](CCC(N)=O)C(=O)N[C@@H](CCCNC(=N)N)C(=O)N[C@@H](CCCCN)C(=O)N[C@@H](CCC(=O)O)C(=O)N[C@@H](CO)C(=O)N[C@@H](CCCCN)C(=O)N[C@@H](CCCCN)C(=O)N1CCC[C@H]1C(=O)N1CCC[C@H]1C(=O)N[C@@H](C)C(=O)N[C@@H](CCCCN)C(=O)N[C@@H](CC(C)C)C(=O)N[C@@H](CCC(N)=O)C(=O)N1CCC[C@H]1C(=O)N[C@@H](CCCNC(=N)N)C(=O)O)C(C)C | 31 nM | 105%

Row | Structure (SMILES) | IC50 [3] | EC50 (HEK293 [1]) | Activation (HEK293 [2])
17 | CCCCCCCC(=O)OC[C@H](NC(=O)[C@H](CO)NC(C)=O)C(=O)N[C@@H](Cc1ccccc1)C(=O)N[C@@H](CC(C)C)C(N)=O (Ac-SS(Octanoyl)FL-NH2) | > 2000 nM | 1150 nM | 30%

Reference: ChEMBL document CHEMBL1133594, “Structure-function studies on the new growth hormone-releasing peptide, ghrelin: minimal sequence of ghrelin necessary for activation of growth hormone secretagogue receptor 1a” (J Med Chem, 2000)
